In ChEMBL document CHEMBL1139391, “Synthesis and structure-activity relationship of benzetimide derivatives as human CXCR3 antagonists” (Bioorg Med Chem Lett, 2008):

What was measured:
[1] = target: T1, C-X-C chemokine receptor type 3 (Homo sapiens, UniProt P49682); experiment: Antagonist activity at human CXCR3 expressed in CHO cells assessed as inhibition of ITAC-stimulated [35S]GTPgammaS binding pretreated 30 mins before ITAC challenge; type: functional, cell-based
T1 sequence (P49682 whole entry): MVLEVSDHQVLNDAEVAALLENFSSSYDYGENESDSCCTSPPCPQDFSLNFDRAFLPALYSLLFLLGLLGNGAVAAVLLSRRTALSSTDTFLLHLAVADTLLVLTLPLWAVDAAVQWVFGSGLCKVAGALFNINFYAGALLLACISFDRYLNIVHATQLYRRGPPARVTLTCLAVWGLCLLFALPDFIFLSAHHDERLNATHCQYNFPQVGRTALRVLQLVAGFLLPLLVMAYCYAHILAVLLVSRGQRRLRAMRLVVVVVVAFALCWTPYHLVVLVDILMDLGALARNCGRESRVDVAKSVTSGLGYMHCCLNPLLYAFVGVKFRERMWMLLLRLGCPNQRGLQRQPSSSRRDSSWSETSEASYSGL

[2] = target: T2, Muscarinic acetylcholine receptor M1 (Homo sapiens, UniProt P11229); experiment: Binding affinity to human muscarinic M1 receptor
T2 sequence (P11229 whole entry): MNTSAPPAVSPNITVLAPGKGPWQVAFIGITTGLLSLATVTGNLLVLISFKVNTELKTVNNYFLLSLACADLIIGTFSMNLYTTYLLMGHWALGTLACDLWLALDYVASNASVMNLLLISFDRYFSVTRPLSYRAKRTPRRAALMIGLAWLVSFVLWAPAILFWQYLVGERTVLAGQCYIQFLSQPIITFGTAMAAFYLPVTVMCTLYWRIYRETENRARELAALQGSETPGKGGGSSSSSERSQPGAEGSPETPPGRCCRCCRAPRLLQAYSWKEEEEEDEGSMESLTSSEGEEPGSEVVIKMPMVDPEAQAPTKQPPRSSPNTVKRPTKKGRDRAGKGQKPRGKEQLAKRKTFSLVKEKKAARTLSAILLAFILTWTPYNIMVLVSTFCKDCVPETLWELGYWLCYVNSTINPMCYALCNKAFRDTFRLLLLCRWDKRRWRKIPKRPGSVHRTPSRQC

[3] = target: T3, Muscarinic acetylcholine receptor M2 (Homo sapiens, UniProt P08172); experiment: Binding affinity to human muscarinic M2 receptor
T3 sequence (P08172 whole entry): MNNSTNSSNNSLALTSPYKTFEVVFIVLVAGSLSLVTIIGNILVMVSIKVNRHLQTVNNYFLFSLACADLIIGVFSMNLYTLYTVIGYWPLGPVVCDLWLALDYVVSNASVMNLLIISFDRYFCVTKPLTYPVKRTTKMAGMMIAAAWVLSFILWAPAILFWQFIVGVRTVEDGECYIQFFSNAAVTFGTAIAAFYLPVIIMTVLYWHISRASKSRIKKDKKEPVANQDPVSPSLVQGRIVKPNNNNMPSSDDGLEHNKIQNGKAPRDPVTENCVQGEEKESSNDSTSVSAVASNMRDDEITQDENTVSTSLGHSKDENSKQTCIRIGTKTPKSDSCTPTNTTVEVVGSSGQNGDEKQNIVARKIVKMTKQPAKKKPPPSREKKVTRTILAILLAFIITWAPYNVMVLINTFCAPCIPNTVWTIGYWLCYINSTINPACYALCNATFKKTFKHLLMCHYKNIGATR

[4] = target: Muscarinic acetylcholine receptor M3 (Homo sapiens, UniProt P20309); experiment: Binding affinity to human muscarinic M3 receptor
Muscarinic acetylcholine receptor M3, sequence (P20309 whole entry): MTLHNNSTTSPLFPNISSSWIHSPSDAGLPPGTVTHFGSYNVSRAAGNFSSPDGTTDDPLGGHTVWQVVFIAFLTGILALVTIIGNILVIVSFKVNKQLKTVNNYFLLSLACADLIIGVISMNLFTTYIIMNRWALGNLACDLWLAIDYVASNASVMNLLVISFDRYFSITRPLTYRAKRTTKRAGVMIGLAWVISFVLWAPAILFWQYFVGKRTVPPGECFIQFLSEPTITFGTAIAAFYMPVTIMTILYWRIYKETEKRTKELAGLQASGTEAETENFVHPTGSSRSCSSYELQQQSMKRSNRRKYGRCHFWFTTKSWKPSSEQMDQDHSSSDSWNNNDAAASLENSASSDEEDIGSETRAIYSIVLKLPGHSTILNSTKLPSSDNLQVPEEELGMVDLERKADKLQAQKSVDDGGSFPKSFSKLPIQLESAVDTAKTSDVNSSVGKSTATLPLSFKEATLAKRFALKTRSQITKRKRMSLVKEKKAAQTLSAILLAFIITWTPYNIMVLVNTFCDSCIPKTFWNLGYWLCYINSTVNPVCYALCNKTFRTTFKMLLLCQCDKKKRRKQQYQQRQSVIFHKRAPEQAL

PBMC = experiment: Reduction of ITAC-induced migration in PHA/IL-2 activated human PBMC pretreated 10 mins before ITAC challenge after 3 hrs by fluorescent plate reader; type: functional, cell-based
In short: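 Cells pre-incubated with compound for 10 min at 25 °C. 80,000 cells per well placed on the filter topside, in 6-fold replicates. Lower wells held 3 nM human ITAC. After 3 h at 37 °C, non-migrated cells were removed and migrated cells quantified by fluorescence plate reader.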

[5] = target: T1, C-X-C chemokine receptor type 3; experiment: Displacement of [125I]ITAC from CXCR3 in PHA/IL-2 activated human PBMC pretreated 30 mins before [125I]ITAC challenge after 1 hr by liquid scintillation counter
In short: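 Pre-incubated with compound for 30 min. 80 pM [125I]-ITAC (2000 Ci/mmol) added for 60 min at 4 °C. Harvested on polyethyleneimine-presoaked GF/B filters; radioactivity counted by liquid scintillation.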

[6] = target: T4, C-C chemokine receptor type 1 (Homo sapiens) (UniProt P32246); experiment: Displacement of [125I]MIP1alpha from human CCR1 expressed in CHO cells at 10 uM; type: cell-based
T4 sequence (whole entry): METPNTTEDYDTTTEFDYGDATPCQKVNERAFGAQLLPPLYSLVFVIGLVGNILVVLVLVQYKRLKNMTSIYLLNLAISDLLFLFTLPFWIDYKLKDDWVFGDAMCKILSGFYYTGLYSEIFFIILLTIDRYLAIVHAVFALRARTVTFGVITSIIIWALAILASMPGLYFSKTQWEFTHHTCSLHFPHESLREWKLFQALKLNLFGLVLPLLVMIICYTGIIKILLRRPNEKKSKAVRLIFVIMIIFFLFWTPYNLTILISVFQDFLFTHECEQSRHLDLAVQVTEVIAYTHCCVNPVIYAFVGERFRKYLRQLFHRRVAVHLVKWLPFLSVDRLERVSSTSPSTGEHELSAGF

[7] = target: C-C chemokine receptor type 2 (Homo sapiens) (UniProt P41597); experiment: Displacement of [125I]MCP1 from human CCR2 expressed in CHO cells at 10 uM; type: cell-based
C-C chemokine receptor type 2 (Homo sapiens), sequence (P41597 whole entry, looked up): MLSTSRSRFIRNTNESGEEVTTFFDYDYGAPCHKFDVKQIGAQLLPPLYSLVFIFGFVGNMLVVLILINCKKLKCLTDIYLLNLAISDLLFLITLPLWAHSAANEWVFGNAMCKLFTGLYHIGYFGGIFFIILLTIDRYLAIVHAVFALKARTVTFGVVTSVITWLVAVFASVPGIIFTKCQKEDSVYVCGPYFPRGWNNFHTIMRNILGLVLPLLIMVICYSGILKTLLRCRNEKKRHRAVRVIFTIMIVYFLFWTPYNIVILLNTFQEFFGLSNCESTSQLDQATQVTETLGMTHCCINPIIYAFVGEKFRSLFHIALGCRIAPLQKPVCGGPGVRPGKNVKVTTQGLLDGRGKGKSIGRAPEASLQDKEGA

[8] = target: T5, C-C chemokine receptor type 4 (Homo sapiens) (UniProt P51679); experiment: Displacement of [125I]TARC from human CCR4 expressed in CHO cells at 10 uM; type: cell-based
T5 sequence (whole entry): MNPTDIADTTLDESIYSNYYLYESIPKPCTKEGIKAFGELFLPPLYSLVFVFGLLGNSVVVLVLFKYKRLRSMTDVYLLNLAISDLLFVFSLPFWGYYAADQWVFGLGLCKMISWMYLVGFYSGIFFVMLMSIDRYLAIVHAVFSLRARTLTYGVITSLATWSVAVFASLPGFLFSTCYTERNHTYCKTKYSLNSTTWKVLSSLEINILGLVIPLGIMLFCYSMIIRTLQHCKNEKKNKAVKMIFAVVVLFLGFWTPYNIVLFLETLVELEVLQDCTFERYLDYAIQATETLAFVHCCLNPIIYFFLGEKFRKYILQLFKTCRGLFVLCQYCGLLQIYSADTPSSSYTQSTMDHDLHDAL

[9] = target: Interleukin-8 receptors, CXCR1/CXCR2 (Homo sapiens) (UniProt P25025+P25024); experiment: Displacement of [125I]IL8 from human CXCR1/2 expressed in CHO cells at 10 uM; type: cell-based
[10] = target: T6, CX3C chemokine receptor 1 (Homo sapiens) (UniProt P49238); experiment: Displacement of [125I]fractalkine from human […] expressed in CHO cells at 10 uM; type: cell-based
T6 sequence (whole entry): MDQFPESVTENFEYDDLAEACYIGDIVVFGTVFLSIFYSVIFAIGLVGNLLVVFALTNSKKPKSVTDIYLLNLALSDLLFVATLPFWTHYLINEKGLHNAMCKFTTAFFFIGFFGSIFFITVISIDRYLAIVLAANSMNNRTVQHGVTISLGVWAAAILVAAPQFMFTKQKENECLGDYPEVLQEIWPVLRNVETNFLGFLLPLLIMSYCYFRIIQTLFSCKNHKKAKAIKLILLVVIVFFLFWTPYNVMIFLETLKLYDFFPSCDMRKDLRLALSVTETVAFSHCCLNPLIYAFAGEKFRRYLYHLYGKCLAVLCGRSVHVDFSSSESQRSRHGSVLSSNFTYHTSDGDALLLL

IC50 [1]	IC50 [2]	IC50 [3]	IC50 [4]	IC50 [5]	inhibition [6]	inhibition [7]	inhibition [8]	inhibition [9]	inhibition [10]	Structure (SMILES)	IC50 (PBMC)
610 nM	9600 nM	> 10000 nM	> 10000 nM	330 nM	–	–	–	–	–	O=C1CCC(c2ccccc2)(C2CCN(Cc3ccc(Br)cc3)CC2)C(=O)N1 (stereo in doubt; (-)-1a) [listing 1 of 2 here]	690 nM
–	–	–	–	–	< 25%	< 25%	< 25%	< 25%	< 25%	O=C1CCC(c2ccccc2)(C2CCN(Cc3ccc(Br)cc3)CC2)C(=O)N1 (stereo in doubt; (-)-1a) [listing 2 of 2 here]	–
